Results: ChEMBL document CHEMBL3286277, “Discovery of N-sulfonyl-7-azaindoline derivatives as potent, orally available and selective M(4) muscarinic acetylcholine receptor agonists” (Bioorg Med Chem Lett, 2014)
Calls of active or inactive are those of the source. The calls are words filed in the database; no cut-off is given here.

Experiments:
[1] = target: T1, Muscarinic acetylcholine receptor M4 (Homo sapiens) (UniProt P08173); assay: Agonist activity at human muscarinic acetylcholine receptor M4 expressed in CHO cells assessed as calcium mobilization at 0.3 uM by FLIPR assay relative to acetylcholine; assay type: functional, cell-based
T1 sequence (whole entry): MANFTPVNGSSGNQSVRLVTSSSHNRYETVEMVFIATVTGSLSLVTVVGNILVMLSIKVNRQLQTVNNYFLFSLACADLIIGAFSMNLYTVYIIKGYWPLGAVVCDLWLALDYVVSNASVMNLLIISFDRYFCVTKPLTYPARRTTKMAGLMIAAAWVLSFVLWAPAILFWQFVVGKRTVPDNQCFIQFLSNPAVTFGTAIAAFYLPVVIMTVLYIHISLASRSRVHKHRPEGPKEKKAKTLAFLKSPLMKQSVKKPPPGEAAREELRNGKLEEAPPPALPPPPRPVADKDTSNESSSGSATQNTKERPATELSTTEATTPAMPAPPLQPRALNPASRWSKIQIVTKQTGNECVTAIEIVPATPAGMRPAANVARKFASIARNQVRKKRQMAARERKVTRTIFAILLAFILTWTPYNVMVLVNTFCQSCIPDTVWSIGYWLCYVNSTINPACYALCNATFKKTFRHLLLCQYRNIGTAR

[2] = target: Voltage-gated inwardly rectifying potassium channel KCNH2 (Homo sapiens, UniProt Q12809); assay: Inhibition of human ERG tail current after 5 mins by patch-clamp method
Chain of Voltage-gated inwardly rectifying potassium channel KCNH2 (Q12809 whole entry): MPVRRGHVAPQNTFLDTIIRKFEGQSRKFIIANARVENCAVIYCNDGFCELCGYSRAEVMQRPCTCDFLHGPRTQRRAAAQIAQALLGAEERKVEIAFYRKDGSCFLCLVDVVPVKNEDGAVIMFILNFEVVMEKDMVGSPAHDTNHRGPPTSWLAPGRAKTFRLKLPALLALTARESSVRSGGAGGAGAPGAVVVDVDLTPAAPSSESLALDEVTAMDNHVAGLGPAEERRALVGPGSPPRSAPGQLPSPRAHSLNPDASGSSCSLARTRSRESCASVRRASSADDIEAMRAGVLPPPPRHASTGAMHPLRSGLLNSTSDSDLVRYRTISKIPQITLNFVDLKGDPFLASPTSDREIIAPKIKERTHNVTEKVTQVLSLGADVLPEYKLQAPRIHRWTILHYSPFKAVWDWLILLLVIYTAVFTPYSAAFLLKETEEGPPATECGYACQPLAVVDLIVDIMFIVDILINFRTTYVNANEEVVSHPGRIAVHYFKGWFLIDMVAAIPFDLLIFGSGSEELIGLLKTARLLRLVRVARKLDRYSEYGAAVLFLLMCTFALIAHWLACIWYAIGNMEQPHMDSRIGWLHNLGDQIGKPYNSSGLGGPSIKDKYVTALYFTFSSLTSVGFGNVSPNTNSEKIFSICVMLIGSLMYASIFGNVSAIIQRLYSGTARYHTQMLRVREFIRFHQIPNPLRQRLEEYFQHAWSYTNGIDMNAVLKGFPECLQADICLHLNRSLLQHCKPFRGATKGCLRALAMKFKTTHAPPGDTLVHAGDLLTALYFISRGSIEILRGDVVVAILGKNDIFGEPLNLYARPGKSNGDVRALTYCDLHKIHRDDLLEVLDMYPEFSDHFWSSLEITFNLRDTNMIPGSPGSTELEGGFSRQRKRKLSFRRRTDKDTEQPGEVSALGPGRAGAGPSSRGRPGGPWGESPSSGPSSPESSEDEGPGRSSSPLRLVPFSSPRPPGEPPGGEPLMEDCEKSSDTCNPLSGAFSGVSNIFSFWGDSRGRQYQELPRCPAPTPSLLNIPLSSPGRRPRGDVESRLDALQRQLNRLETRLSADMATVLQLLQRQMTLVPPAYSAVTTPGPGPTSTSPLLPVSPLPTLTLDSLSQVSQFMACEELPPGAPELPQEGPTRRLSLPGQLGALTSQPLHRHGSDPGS

[3] = target: T2, Muscarinic acetylcholine receptor M1 (Homo sapiens) (UniProt P11229); assay: Agonist activity at human muscarinic acetylcholine receptor M1 expressed in CHO cells assessed as calcium mobilization at 0.3 uM by FLIPR assay relative to acetylcholine; assay type: functional, cell-based
T2 sequence (whole entry): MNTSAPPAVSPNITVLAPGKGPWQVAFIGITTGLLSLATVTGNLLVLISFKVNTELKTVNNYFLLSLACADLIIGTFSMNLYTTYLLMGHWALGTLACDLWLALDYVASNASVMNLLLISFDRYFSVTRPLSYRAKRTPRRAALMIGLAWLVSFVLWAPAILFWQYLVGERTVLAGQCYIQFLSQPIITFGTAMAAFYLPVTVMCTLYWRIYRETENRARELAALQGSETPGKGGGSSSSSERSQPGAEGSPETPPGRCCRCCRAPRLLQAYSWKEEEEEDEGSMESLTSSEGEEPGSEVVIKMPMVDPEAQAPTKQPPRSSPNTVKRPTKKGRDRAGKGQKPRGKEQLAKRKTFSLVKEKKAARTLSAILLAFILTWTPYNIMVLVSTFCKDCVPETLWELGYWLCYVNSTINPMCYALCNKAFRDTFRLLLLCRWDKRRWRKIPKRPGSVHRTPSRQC

[4] = target: T3, Muscarinic acetylcholine receptor M2 (Homo sapiens) (UniProt P08172); assay: Agonist activity at human muscarinic acetylcholine receptor M2 expressed in CHO cells assessed as calcium mobilization at 0.3 uM by FLIPR assay relative to acetylcholine; assay type: functional, cell-based
T3 sequence (whole entry): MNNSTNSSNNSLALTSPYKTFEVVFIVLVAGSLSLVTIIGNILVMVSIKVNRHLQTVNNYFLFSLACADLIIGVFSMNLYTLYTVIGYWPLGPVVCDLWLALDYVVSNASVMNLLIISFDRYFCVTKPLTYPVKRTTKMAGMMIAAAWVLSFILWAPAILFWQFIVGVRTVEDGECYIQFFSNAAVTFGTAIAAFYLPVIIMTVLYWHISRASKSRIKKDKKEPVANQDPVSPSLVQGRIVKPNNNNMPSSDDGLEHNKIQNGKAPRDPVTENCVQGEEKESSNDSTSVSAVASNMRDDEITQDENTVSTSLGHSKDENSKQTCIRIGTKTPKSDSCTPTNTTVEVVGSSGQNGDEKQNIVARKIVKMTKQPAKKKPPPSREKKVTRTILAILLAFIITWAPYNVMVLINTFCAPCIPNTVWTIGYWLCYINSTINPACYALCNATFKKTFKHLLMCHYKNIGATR

[5] = target: Muscarinic acetylcholine receptor M3 (Homo sapiens) (UniProt P20309); assay: Agonist activity at human muscarinic acetylcholine receptor M3 expressed in CHO cells assessed as calcium mobilization at 0.3 uM by FLIPR assay relative to acetylcholine; assay type: functional, cell-based
Chain of Muscarinic acetylcholine receptor M3 (Homo sapiens) (P20309 whole entry, looked up): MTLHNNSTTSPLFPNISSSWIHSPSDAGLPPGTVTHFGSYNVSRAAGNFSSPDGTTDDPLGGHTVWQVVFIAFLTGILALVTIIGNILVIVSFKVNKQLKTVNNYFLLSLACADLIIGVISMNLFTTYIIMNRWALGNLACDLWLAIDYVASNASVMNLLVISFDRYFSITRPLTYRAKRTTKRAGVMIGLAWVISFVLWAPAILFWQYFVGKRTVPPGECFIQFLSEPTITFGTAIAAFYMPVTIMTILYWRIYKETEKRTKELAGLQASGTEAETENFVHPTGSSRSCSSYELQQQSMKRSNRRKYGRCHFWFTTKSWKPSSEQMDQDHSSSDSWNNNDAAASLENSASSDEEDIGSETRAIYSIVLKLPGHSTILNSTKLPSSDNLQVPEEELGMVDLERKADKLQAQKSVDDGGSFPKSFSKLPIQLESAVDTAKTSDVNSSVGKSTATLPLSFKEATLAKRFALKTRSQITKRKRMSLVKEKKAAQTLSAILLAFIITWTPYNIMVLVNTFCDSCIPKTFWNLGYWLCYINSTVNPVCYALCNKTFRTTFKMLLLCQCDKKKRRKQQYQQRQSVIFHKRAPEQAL

[6] = target: T4, Muscarinic acetylcholine receptor M5 (Homo sapiens) (UniProt P08912); assay: Agonist activity at human muscarinic acetylcholine receptor M5 expressed in CHO cells assessed as calcium mobilization at 10 uM by FLIPR assay relative to acetylcholine; assay type: functional, cell-based
T4 sequence (whole entry): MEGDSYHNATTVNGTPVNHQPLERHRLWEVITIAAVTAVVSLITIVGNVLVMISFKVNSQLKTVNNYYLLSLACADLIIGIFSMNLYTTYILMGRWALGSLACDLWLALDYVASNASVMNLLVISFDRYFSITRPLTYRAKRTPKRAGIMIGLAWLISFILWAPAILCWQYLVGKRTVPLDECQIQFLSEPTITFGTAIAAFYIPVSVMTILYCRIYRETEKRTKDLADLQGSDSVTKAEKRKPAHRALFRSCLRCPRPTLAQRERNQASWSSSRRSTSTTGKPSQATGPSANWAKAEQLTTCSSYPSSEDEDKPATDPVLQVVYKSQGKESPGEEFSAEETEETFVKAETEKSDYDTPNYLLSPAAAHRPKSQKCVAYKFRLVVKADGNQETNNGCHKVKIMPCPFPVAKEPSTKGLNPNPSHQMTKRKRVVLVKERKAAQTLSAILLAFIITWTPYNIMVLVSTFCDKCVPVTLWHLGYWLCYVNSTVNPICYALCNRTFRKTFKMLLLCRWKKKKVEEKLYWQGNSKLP

[7] = target: T5, Muscarinic acetylcholine receptor M4 (Homo sapiens, UniProt P08173); assay: Agonist activity at human muscarinic acetylcholine receptor M4 expressed in CHO cells assessed as calcium mobilization by FLIPR assay; assay type: functional, cell-based
T5 sequence (P08173 whole entry): T1 sequence (whole entry)

[8] = target: T6, Muscarinic acetylcholine receptor M1 (Homo sapiens, UniProt P11229); assay: Agonist activity at human muscarinic acetylcholine receptor M1 expressed in CHO cells assessed as calcium mobilization by FLIPR assay; assay type: functional, cell-based
T6 sequence (P11229 whole entry): T2 sequence (whole entry)

[9] = target: T1, Muscarinic acetylcholine receptor M4 (Homo sapiens); assay: Intrinsic activity at human muscarinic acetylcholine receptor M4 expressed in CHO cells assessed as calcium mobilization by FLIPR assay relative to acetylcholine; assay type: functional, cell-based
[10] = target: T2, Muscarinic acetylcholine receptor M1 (Homo sapiens); assay: Intrinsic activity at human muscarinic acetylcholine receptor M1 expressed in CHO cells assessed as calcium mobilization by FLIPR assay relative to acetylcholine; assay type: functional, cell-based
[11] = Oral bioavailability in rat at 1 mg/kg; assay type: ADME, organism-based; details: in vivo
[12] = Ratio of drug level in brain to plasma in rat; assay type: ADME; details: brain and plasma, read-out: BPR
[13] = target: T2, Muscarinic acetylcholine receptor M1 (Homo sapiens); assay: Competitive antagonist activity at human muscarinic acetylcholine receptor M1 expressed in CHO cells assessed as inhibition of ACh-induced calcium mobilization; assay type: functional, cell-based
[14] = target: T7, Alpha-1D adrenergic receptor (Homo sapiens) (UniProt P25100); assay: Binding affinity to human adrenaline alpha-1D receptor at 3 uM by radioligand displacement assay relative to control
T7 sequence (whole entry): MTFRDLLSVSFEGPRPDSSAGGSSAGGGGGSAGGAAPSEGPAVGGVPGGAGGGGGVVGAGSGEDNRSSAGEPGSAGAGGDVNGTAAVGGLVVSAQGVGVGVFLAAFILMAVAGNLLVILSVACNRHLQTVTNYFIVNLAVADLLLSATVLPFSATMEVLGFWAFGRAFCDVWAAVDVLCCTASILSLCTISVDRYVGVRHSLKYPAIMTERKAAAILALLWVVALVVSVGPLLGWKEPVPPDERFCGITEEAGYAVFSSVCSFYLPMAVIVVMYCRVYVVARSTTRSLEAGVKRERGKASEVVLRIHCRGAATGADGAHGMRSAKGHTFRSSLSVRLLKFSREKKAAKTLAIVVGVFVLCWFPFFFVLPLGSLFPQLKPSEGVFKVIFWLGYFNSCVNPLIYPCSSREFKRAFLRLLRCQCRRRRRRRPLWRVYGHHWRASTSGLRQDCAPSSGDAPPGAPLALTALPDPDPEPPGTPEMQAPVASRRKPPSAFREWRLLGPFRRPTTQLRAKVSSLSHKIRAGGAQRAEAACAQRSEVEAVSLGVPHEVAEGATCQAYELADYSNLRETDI

[15] = target: D(2) dopamine receptor (Homo sapiens) (UniProt P14416); assay: Binding affinity to human dopamine D2 receptor at 3 uM by radioligand displacement assay relative to control
Chain of D(2) dopamine receptor (Homo sapiens) (P14416 whole entry): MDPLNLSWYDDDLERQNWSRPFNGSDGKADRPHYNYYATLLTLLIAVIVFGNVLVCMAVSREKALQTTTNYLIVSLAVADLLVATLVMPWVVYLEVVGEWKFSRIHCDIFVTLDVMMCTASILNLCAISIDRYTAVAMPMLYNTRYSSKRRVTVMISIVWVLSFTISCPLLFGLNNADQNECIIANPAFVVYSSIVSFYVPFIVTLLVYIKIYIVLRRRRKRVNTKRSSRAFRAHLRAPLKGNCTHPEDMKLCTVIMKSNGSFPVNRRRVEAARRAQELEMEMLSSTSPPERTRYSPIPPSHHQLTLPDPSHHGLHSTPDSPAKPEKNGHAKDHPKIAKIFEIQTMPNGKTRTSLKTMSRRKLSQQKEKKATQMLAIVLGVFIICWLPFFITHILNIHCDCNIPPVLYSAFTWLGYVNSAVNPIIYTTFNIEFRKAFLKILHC

[16] = target: Histamine H1 receptor (Homo sapiens) (UniProt P35367); assay: Binding affinity to human histamine H1 receptor at 3 uM by radioligand displacement assay relative to control
Chain of Histamine H1 receptor (Homo sapiens) (P35367 whole entry): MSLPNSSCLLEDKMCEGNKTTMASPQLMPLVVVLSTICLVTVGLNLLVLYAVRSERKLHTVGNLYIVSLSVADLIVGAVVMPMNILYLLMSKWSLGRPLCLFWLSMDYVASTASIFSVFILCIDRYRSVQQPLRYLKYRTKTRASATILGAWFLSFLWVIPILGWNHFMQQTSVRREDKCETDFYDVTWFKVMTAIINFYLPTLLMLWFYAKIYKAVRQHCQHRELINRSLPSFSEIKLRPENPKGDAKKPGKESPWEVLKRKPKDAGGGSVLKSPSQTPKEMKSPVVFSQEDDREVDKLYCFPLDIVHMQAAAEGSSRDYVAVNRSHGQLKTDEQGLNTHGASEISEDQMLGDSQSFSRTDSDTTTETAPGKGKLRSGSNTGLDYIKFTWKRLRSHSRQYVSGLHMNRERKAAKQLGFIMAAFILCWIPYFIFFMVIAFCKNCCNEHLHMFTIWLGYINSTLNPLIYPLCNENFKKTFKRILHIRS

Rattus norvegicus = assay: Antipsychotic activity in po dosed Sprague-Dawley rat assessed as reversal of methamphetamine-induced hyperlocomotion administered 60 mins prior to methamphetamine challenge measured for 10 to 80 mins post methamphetamine challenge; assay type: functional, organism-based
In short: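 Rats were dosed orally with test compound (1–10 mg/kg) or vehicle 60 min before methamphetamine (0.1 mg/kg, ip). Locomotor activity was recorded for 80 min starting 10 min after the methamphetamine injection. Values are mean ± SEM, n = 6.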

P-gp = assay: Activity of p-gp (unknown origin) assessed as efflux ratio; assay type: ADME; details: human, not told

Structure (SMILES)	Emax [1] [%]	IC50 [2] [nM]	Emax [3] [%]	Emax [4] [%]	Emax [5] [%]	Emax [6] [%]	EC50 [7] [nM]	Intrinsic activity [9] [%]	other results
CC(C)OC(=O)N1CCC(C)(CN2CCC3(CC2)CN(S(C)(=O)=O)c2ncccc23)CC1	3	2750	–	–	–	–	–	–	–
CC1(CN2CCC3(CC2)CN(S(C)(=O)=O)c2ncccc23)CCN(C(=O)OC(C)(C)C)CC1	2	–	–	–	–	–	–	–	–
CCOC(=O)N1CCC(CN2CCC3(CC2)CN(S(C)(=O)=O)c2ncccc23)CC1	88	1900	20	12	7	3	93	83	EC50 [8]: 352 nM; Intrinsic activity [10]: 59%
CCOC(=O)N1CCC(C)(CN2CCC3(CC2)CN(S(C)(=O)=O)c2ncccc23)CC1	94	3630	5	3	4	3	13	81	bioavailability [11]: 49%; Kp [12]: 0.9; inhibition [13]: Active; inhibition [14]: 0%; inhibition [15]: 0%; inhibition [16]: 27%; Activity (Rattus norvegicus): Dose-dependent effect; efflux ratio (P-gp): 0.9
CCOC(=O)N1[C@@H]2CC[C@H]1C[C@H](CN1CCC3(CC1)CN(S(C)(=O)=O)c1ncccc13)C2	4	–	–	–	–	–	–	–	–
COC(=O)N1CCC(C)(CN2CCC3(CC2)CN(S(C)(=O)=O)c2ncccc23)CC1	52	–	3	2	1	–	–	–	–
